In ChEMBL document CHEMBL1149455, “Structure-activity relationship study of 1,4-dihydropyridine derivatives blocking N-type calcium channels” (Bioorg Med Chem Lett, 2006):

Legend:
[1] = target: Voltage-dependent N-type calcium channel subunit alpha-1B (Homo sapiens, UniProt Q00975); assay: Inhibitory activity against N-type calcium channel by calcium influx into IMR32 cells; format: functional, cell-based, IMR-32
[2] = target: Voltage-gated L-type calcium channel (Rattus norvegicus, UniProt P22002+Q02485+P27732); assay: Inhibitory activity against L-type calcium channel in SD rat thoracic aorta by Magnus method; format: functional, tissue-based
How it was run: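 Aortic ring held at 2 g resting tension and equilibrated 1 h. It was then exposed to high-K⁺ solution and then Tyrode's solution, 45 min each, and returned to high-K⁺. After maximal contraction, compound was added cumulatively at 90-min intervals to 10⁻⁹, 10⁻⁸, 10⁻⁷ and 10⁻⁶ M. IC50 was derived from inhibition of the K⁺-induced contraction.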

Rattus norvegicus = assay: Analgesic effect in rat following foot-pad injection of formalin at 30 mg/kg, po; format: functional

Voltage-dependent N-type calcium channel subunit alpha-1B, sequence (Q00975 whole entry): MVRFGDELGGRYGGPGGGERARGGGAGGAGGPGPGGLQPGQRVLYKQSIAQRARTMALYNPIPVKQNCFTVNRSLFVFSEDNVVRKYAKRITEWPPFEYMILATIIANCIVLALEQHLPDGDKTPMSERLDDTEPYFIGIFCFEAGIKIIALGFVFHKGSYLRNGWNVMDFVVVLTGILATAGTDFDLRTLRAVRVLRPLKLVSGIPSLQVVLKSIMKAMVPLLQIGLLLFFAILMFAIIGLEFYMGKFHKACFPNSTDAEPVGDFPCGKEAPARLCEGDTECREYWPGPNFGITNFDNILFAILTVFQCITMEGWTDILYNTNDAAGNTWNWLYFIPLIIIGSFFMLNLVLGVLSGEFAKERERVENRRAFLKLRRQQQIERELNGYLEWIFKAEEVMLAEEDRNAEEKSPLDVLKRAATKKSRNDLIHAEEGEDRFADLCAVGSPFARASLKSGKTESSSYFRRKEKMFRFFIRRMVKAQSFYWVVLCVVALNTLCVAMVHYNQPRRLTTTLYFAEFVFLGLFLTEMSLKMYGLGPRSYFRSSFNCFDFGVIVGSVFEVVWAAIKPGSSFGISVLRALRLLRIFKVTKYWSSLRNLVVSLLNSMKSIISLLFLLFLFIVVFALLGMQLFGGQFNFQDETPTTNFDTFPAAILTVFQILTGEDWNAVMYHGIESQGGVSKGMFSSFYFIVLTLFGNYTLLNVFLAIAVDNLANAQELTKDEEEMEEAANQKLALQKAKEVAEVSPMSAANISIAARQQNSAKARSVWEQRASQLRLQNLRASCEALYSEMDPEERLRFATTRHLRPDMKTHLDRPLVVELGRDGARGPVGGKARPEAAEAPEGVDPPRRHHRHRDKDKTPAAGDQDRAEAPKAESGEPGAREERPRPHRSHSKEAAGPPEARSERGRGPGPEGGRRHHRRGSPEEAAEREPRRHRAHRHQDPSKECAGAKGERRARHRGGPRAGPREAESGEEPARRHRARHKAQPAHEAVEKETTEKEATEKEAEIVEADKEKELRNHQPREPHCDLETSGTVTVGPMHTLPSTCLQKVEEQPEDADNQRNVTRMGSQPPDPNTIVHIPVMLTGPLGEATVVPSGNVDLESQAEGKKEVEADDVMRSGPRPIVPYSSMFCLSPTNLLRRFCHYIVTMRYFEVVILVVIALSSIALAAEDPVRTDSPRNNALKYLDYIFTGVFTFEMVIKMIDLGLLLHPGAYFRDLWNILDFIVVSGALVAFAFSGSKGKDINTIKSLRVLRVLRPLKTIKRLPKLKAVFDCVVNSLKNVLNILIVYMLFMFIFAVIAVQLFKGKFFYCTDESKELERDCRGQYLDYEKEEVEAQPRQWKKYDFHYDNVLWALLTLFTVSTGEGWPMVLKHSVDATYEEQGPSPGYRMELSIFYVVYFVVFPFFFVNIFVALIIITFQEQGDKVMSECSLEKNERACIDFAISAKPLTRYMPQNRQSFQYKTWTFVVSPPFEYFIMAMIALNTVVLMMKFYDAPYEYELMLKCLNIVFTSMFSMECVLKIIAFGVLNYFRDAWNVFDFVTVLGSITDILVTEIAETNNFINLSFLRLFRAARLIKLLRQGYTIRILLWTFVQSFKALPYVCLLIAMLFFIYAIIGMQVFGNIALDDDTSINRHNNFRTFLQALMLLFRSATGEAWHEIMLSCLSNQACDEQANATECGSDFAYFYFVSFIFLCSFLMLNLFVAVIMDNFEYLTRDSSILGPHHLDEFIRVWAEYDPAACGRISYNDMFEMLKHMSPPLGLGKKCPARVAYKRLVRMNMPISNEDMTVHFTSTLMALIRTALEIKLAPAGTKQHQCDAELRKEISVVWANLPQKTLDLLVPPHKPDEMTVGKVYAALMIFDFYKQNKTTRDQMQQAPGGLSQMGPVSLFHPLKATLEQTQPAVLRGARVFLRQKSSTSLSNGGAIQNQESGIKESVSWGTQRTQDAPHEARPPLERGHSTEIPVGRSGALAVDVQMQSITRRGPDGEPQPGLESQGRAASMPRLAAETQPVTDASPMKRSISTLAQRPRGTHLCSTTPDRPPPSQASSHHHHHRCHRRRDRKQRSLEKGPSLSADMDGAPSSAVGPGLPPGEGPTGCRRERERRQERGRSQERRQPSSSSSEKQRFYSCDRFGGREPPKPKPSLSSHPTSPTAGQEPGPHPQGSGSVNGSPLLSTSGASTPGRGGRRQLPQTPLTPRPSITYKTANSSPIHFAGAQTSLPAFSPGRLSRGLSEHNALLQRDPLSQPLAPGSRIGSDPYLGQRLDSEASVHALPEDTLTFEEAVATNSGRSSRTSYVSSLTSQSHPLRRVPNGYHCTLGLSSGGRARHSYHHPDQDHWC

IC50 [1] [nM] | IC50 [2] [nM] | SMILES | inhibition in vivo at 30 mg/kg (Rattus norvegicus) [%]
2000 | 9 | CC1=NC(C)=C(C(=O)O)C(c2ccccc2)/C1=C(\O)OC/C=C/c1ccccc1 (stereo unspecified) | 
890 | 6.8 | CC1=NC(C)=C(C(=O)O)C(c2cccc(Cl)c2)/C1=C(\O)OC/C=C/c1ccc(C)cc1 (stereo unspecified) | 
37000 | 31 | CC1=NC(C)=C(C(=O)O)C(c2ccccc2[N+](=O)[O-])/C1=C(\O)OC/C=C/c1ccccc1 (stereo unspecified) | 
11000 | 130 | CC1=NC(C)=C(C(=O)O)C(c2ccoc2)/C1=C(\O)OC/C=C/c1ccccc1 (stereo unspecified) | 
790 | 10 | CC1=NC(C)=C(C(=O)O)C(c2cccc(Br)c2)/C1=C(\O)OC/C=C/c1ccccc1 (stereo unspecified) | 
28000 | 50 | CC1=NC(C)=C(C(=O)O)C(c2cccc(Cl)c2)/C1=C(\O)OCC(=O)Nc1ccccc1 (stereo unspecified) | 
3900 | 14 | CC1=NC(C)=C(C(=O)O)C(c2cccc(Cl)c2)/C1=C(\O)OCc1ccc2ccccc2c1 (stereo unspecified) | 
680 | 2.8 | CC1=NC(C)=C(C(=O)O)C(c2cccc(Cl)c2)/C1=C(\O)OC/C(C)=C/c1ccccc1 (stereo unspecified) | 
4600 | 4400 | COC(=O)c1cccc(C2C(C(=O)O)=C(C)N=C(C)/C2=C(/O)OC/C=C/c2ccccc2)c1 (stereo unspecified) | 
1300 | 20 | CC1=NC(C)=C(C(=O)O)C(c2cccc(F)c2)/C1=C(\O)OC/C=C/c1ccccc1 (stereo unspecified) | 
1700 | 1800 | CC1=C(C(=O)O)C(c2cccc(Cl)c2)C(C(=O)OCCC(c2ccccc2)c2ccccc2)=C(C(F)(F)F)N1 (stereo unspecified) | 46
1000 | 20 | CC1=NC(C)=C(C(=O)O)C(c2cccc(Cl)c2)/C1=C(\O)OC/C=C/c1ccccc1 (stereo unspecified) | 
10000 | 1600 | CC1=NC(C)=C(C(=O)O)C(c2cccc(Cl)c2)/C1=C(\O)OCCC(c1ccccn1)c1ccccn1 (stereo unspecified) | 
6200 | 320 | CC1=NC(C)=C(C(=O)O)C(c2cccc(Cl)c2)/C1=C(\O)OC/C=C/c1ccncc1 (stereo unspecified) | 
2900 | 44 | CC1=NC(C)=C(C(=O)O)C(c2ccsc2)/C1=C(\O)OC/C=C/c1ccccc1 (stereo unspecified) | 
37000 | > 10000 | CC1=NC(C)=C(C(=O)O)C(c2cccc(C(=O)O)c2)/C1=C(\O)OC/C=C/c1ccccc1 (stereo unspecified) | 
3900 | 200 | CC1=NC(C)=C(C(=O)O)C(c2cccc(Cl)c2)/C1=C(\O)OCC=C(c1ccccc1)c1ccccc1 (stereo unspecified) | 
3500 | 46 | CC1=C(C(=O)O)C(c2cccc([N+](=O)[O-])c2)C(C(=O)OC/C=C/c2ccccc2)=C(C)N1 (stereo unspecified) | 
21000 | 1600 | CC1=NC(C)=C(C(=O)O)C(c2ccc([N+](=O)[O-])cc2)/C1=C(\O)OC/C=C/c1ccccc1 (stereo unspecified) | 
1100 | 360 | CC1=NC(C)=C(C(=O)O)C(c2cccc(Cl)c2)/C1=C(\O)OCCC(c1ccccc1)c1ccccc1 (stereo unspecified) | 
4500 | 850 | CC1=C(C(=O)O)C(c2cccc(Cl)c2)C(C(=O)NC/C=C/c2ccccc2)=C(C)N1 (stereo unspecified) | 
1700 | 13 | CC1=NC(C)=C(C(=O)O)C(c2cccc(I)c2)/C1=C(\O)OC/C=C/c1ccccc1 (stereo unspecified) | 
1800 | 76 | CC1=NC(C)=C(C(=O)O)C(c2cccc(C)c2)/C1=C(\O)OC/C=C/c1ccccc1 (stereo unspecified) | 
1500 | 5.8 | CC1=NC(C)=C(C(=O)O)C(c2cccc(Cl)c2)/C1=C(\O)OC/C=C/c1ccc(Cl)cc1 (stereo unspecified) | 
830 | 3.7 | CC1=NC(C)=C(C(=O)O)C(c2cccc(Cl)c2)/C1=C(\O)OC/C=C/C1CCCCC1 (stereo unspecified) | 
24000 | 190 | CC1=NC(C)=C(C(=O)O)C(c2cccnc2)/C1=C(\O)OC/C=C/c1ccccc1 (stereo unspecified) | 
1600 | 1.1 | COCCOC(=O)C1=C(C)NC(C)=C(C(=O)OC/C=C/c2ccccc2)C1c1cccc([N+](=O)[O-])c1 (stereo unspecified) [CILNIDIPINE] | 46
